Screens (PubChem BioAssay)
The list is not random: actives were taken first. Their share in the collection is about 3.8%.
KCNQ1 act – human KCNQ1 channel potentiation or activation | P51787 | CHO-K1 KCNQ1, thallium flux FluxOR fluorescence; active compounds read high | B-score at 10 µM | hit rate 0.35% among 310,000 | AID 2648;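 active = fluorescence ratio B-score, a plate-corrected score, at least three library SD, with initial intensity B-score within 5 SD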
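assay system = CHO-K1 cells stably expressing KCNQ1 | medium = assay buffer, equal DMSO in all wells | timing = 37 °C overnight plating, 90-min dark dye load, 20-min compound pretreatment | measured by = kinetic FluxOR thallium fluorescence, 10-s 1-Hz baseline, 110-s post-stimulus read | measure = fluorescence change relative to baseline, converted to B score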
KCNQ1 inh – blocks the human KCNQ1 potassium channel | P51787 | CHO-K1 KCNQ1, FluxOR thallium flux fluorescence; active compounds read high | B-score at 10 µM | hit rate 1.3% among 310,000;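 active = compounds whose thallium flux B-score, printed positive for inhibition, exceeds three library SD while starting fluorescence stays within three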;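 note: channel opened by potassium depolarization with thallium stimulus after 20 min compound exposure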
hERG rescue – compounds protecting human hERG from proarrhythmic drug block; Q12809; CHO-hERG, FluxOR thallium flux, dofetilide IC70 present; activation (rescue from dofetilide block), less the hit threshold, % at 10 µM; hit rate 0.51% among 310,000;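 active = activation above the mean of controls blocked by dofetilide plus 5 SD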;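 note: thallium influx through hERG after potassium depolarization seen as dye fluorescence rise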
KCNK3 block – human KCNK3 channel inhibition, primary screen; AID 602410; CHO-KCNK3 thallium flux, FluxOR fluorescence; active compounds read low; hit rate 0.84% among 340,000; O14649; B-score at 10 µM;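 active = B-score under library mean minus 4 SD, starting fluorescence ratio at most library mean plus 5 SD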;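 note: more negative B-score means stronger inhibition of thallium flux through KCNK3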
Kir21 block – blocks the mouse Kir2.1 inward-rectifier potassium channel; P35561; HEK293-Kir2.1, FluxOR thallium flux fluorescence; active compounds read low; B-score at 10 µM; hit rate 0.85% among 310,000;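 active = fluorescence ratio B-score at or below minus 3 SD of library scores, with starting-brightness B-score within 2 SD, cut at about -4.2 in these data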;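 note: channel flux triggered by added potassium and thallium sulfate stimulus; B-score of peak minus minimum fluorescence over baseline after thallium stimulus; more negative B-score means stronger Kir2.1 block with less thallium influx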
KCNK9 inh – blocks the human KCNK9 two-pore domain potassium channel. Q9NPC2. HEK293 KCNK9, FluxOR thallium flux fluorescence; active compounds read low. B-score at 10 µM. hit rate 1.2% among 310,000. AID 488922;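 active = ratio B-score over 3 SD below the library mean, with starting fluorescence within 5 SD of its mean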;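 note: negative B-score means less thallium flux so channel inhibition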
Target sequence (Q9NPC2 whole entry, looked up, the tested form may be a part): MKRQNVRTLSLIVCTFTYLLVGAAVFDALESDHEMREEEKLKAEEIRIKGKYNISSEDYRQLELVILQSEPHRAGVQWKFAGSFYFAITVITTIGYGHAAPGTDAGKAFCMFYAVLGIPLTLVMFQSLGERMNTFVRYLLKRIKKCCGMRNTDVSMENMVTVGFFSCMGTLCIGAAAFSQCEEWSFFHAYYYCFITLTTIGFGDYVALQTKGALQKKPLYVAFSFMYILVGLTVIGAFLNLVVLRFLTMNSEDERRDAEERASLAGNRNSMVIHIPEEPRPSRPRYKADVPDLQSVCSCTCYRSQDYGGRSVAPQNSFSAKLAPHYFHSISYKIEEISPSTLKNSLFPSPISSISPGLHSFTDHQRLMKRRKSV
Active calls of the source: *; i = inactive; / = no result shown.

SMILES	KCNQ1 act	KCNQ1 inh	hERG rescue	KCNK3 block	Kir21 block	KCNK9 inh
O=C(COC(=O)CCC1CCCC1)Nc1ccccc1OC(F)F	i	i	-11	i	-1.4	i
CCCOC(=O)c1ccc(NC(=O)c2ccc(Br)o2)cc1	i	i	-5	i	0.06	i
CN(C)CCCNS(=O)(=O)c1ccc(N2CCC(c3ccc(Cl)cc3)=N2)cc1	i	9*	8.7*	/	-3.4	-11*
COc1ccccc1C(c1nnnn1Cc1ccccc1)N1CCN(c2nc3ccccc3s2)CC1 (stereo unspecified)	i	i	-7	i	0.09	i
Cc1cc(C)c2nc(N3CCC(C(=O)NCCCN4CC(C)CC(C)C4)CC3)sc2c1 (stereo unspecified)	i	i	-15	i	-6.8*	i
O=C(NCCS(=O)(=O)c1ccc(Br)cc1)c1ccccc1	i	i	-2	i	-1.6	i
CCc1ccc2c(CN3CCN(Cc4ccccc4)CC3)cc(=O)oc2c1	i	i	-18	i	-5.2*	i
COc1ccc(C)cc1NC(=O)C(OC(=O)CNC(=O)c1ccc(Oc2ccccc2)cc1)c1ccccc1 (stereo unspecified)	i	i	-15	i	1.4	-7.9*
COC(=O)CCC(=O)N1CCCC(C(=O)c2ccc(Cl)cc2C)C1 (stereo unspecified)	i	i	-3	i	0.28	i
COc1ccccc1OCCCCN1CCC(C)CC1	i	i	-8	i	-0.01	i
CC(C)(C)c1cc(C(=O)NNC(=O)c2ccc(C(F)(F)F)cc2)no1	9*	i	-5	i	-1.7	i
Cc1ccc2[nH]c(=O)c(CN(CCc3ccccc3)C(c3nnnn3Cc3ccco3)C(C)C)cc2c1 (stereo unspecified)	i	i	-5	-8.9*	0.52	i
COc1cccc(CC2(CO)CCCN(Cc3cn(C)c4ccccc34)C2)c1 (stereo unspecified)	i	i	-10	i	-4.3*	i
CC[C@@H](C(=O)[C@@H](C)[C@@H](O)[C@H](C)CCc1ccc(C)c(O)c1C(=O)O)[C@H]1O[C@](CC)([C@H]2CC[C@](O)(CC)[C@H](C)O2)C[C@@H]1C	76*	i	65*	i	-1.4	i
O=C(CSc1nc2ccccc2[nH]1)NCc1ccc2c(c1)OCO2	i	i	-15	i	-2.5	i
COC(=O)[C@H](CC(C)C)NCc1cccc(CN[C@@H](CC(C)C)C(=O)OC)c1	i	i	-5	i	-4.3*	i
CCC12CN(S(=O)(=O)c3ccc(C)cc3)CC(CC)(CN(S(=O)(=O)c3ccc(C)cc3)C1)C2=O	i	i	-9	-9.1*	1.4	i
OC(COC(c1ccccc1)c1ccccc1)CN1CCCCC1 (stereo unspecified)	i	i	6.4*	i	-1.9	i
Cc1ccc(S(=O)(=O)NCCC(=O)N2CCC(Cc3ccccc3)CC2)cc1	i	i	-11	i	0.56	i
CC(Oc1ccc(Cl)cc1Cl)C(=O)Nc1ccncc1 (stereo unspecified)	i	i	-11	i	1.5	i
CCOC(=O)C1(CCc2ccccc2)CCN(Cc2ccc(O)cc2)CC1	i	i	-31	i	-4.5*	i
CCOc1ccc(NC(=O)CN(C)S(=O)(=O)c2cccs2)cc1	i	i	-8	i	-3	i
COc1ccc(C(=O)NC(=S)Nc2ccc(CN3CCCCC3)cc2)cc1Cl	i	i	-23	i	-0.48	i
OCCN(Cc1ccccc1)Cc1ccc(C(F)(F)F)cc1	i	i	-6	i	0	-6.9*
COc1ccc(-[n+]2c(C)cc(/C=C3\Sc4ccccc4N3C)cc2C)cc1	i	23*	-46	i	-14	i
SMILES	KCNQ1 act	KCNQ1 inh	hERG rescue	KCNK3 block	Kir21 block	KCNK9 inh
Cc1ccc(NS(=O)(=O)c2ccc(NC(=O)CN(c3cc([N+](=O)[O-])ccc3C)S(C)(=O)=O)cc2)c(C)c1	i	i	-6	i	-0.73	i
Cc1cc(OCC(=O)N(C)Cc2ccccc2)ccc1Br	i	i	-8	i	1.3	-7.3*
CNC(=S)N(CCc1c(C)[nH]c2ccc(C)cc12)Cc1ccco1	i	i	-5	i	-5*	i
O=C(Nc1ccc(F)cc1)NC1CCN(Cc2ccccc2)CC1	i	i	-11	i	-5.2*	i
Cc1ccc(S(=O)(=O)Nc2cccnc2Oc2ccc(Cl)cc2)cc1	i	i	-11	i	-5*	i
COc1cc2cc(C(=O)N[C@@H](Cc3ccccc3)C(=O)O)n(C)c2c(OC)c1OC	i	i	1	i	0.66	i
CC(=Nc1ccccc1)c1sc2ccccc2c1O	i	i	-13	i	-0.78	i
CCOc1[nH]n(-c2ccccc2)c(=O)c1C=Nc1ccc(C(=O)OC)cc1	i	i	-3	i	0.79	i
COc1cc(Cl)c(C)cc1NC(=O)CNC(C)c1ccccc1OC (stereo unspecified)	i	i	-23	i	-4.2*	i
O=C(Cn1nc(-c2ccccc2)c2ccccc2c1=O)Nc1ccc(O)cc1	i	i	15*	i	0.62	i
CCN(CC)S(=O)(=O)c1ccc(N2CCN(S(=O)(=O)c3ccccc3)CC2)nc1	i	i	-12	i	-1.6	i
CCC(=O)N1CCc2cc(S(=O)(=O)NC(C(=O)NCc3ccc(F)cc3)C(C)C)ccc21 (stereo unspecified)	i	i	1	i	1.7	i
Cc1ccc(C(C)C)cc1NC(=O)Nc1ccc([N+](=O)[O-])cc1	i	7*	-8	i	-0.02	i
CCCc1nc(N2CCOCC2)c(C#N)c2c1CCCC2	i	i	-9	i	-1.9	i
C/C(=N\N=C(N)N)c1cc(Cl)ccc1Cl	i	i	-5	i	-5.8*	i
C#CCSc1cc(C(F)(F)F)nc(-c2ccccn2)n1	i	i	-10	i	-0.96	i
COCCN(C(=O)COC(=O)c1ccco1)c1c(N)n(Cc2ccccc2)c(=O)[nH]c1=O	i	i	-10	i	-0.72	i
CN1CCN(C2CCCCC2NS(=O)(=O)c2ccccc2)CC1 (stereo unspecified)	i	i	-8	i	-1.5	i
COc1cc(CN(C)C(C)C(=O)Nc2ccc([N+](=O)[O-])cc2Cl)ccc1OC(F)F (stereo unspecified)	i	i	-12	i	-0.14	i
Cc1cc(C(=O)N/N=C/c2ccc(N(C)C)o2)cs1	i	i	-10	i	-1.4	i
O=[N+]([O-])c1ccc(N2CCN(C(=S)Nc3ccccc3)CC2)cc1	i	i	-17	i	-1.4	i
